Hits are enriched below; roughly 1.8% of the tested compounds scored in any of these assays.
NPY1 pot ag – potentiates or activates human NPY-Y1 receptor; P25929; NPY-Y1 expressing cells, potentiator/agonist activation; activation, % at 3.6 µM; actives 0.37% (n = 220,000); AID 1304; in the data active = activation above about 33%, passing the limit was not always enough;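 note: cells stimulated with NPY at EC10 then isoproterenol at EC100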
Target sequence (P25929 whole entry, looked up): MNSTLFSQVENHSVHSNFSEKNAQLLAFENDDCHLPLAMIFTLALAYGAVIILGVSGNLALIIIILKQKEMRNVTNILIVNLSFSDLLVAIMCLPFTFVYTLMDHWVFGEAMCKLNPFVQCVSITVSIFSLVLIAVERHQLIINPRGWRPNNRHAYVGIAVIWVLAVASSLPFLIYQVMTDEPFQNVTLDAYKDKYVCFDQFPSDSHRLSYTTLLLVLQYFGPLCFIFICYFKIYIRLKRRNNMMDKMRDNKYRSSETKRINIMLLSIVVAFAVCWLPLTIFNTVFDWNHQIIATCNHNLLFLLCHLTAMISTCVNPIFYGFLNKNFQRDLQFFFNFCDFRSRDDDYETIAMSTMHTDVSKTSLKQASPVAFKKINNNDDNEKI
NPY Y1 blocker – antagonists of human neuropeptide Y receptor Y1. HEK293-CNG Y1 cells, membrane potential fluorescence; NPY at EC95, then isoproterenol. actives 1% (n = 200,000). AID 1040. inhibition, % at 3.6 µM;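 active = inhibition above the campaign mean inhibition of all tested compounds plus 3 SD, cut at about 20% in these data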
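material = HEK293 cells with Y1 receptor plus CNG channel | also added = NPY 25 nM then isoproterenol 1 µM plus Ro 20-1724 25 µM | schedule = dye 3 h, compound 60 min room temperature, stimulation 45 min | measured by = membrane potential fluorescence | benchmarks = high control isoproterenol alone, low control NPY with isoproterenol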
NPY-Y2 PAM-ag – potentiators or agonists of human neuropeptide Y receptor Y2; P49146; cells expressing NPY-Y2, potentiator/agonist read-out; activation, % at 3.6 µM; actives 0.45% (n = 220,000); in the data active = activation above about 27%;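 note: cells stimulated with NPY near EC25 plus isoproterenol at EC100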
NPY-Y2 antag – blocks the human neuropeptide Y Y2 receptor. P49146. NPY-Y2 expressing cells, antagonist mode. inhibition, % at 2.7 µM. actives 0.99% (n = 140,000); in the data active = inhibition above about 17%
NPY1 antag ctr – human NPY-Y1 antagonism in NPY-Y2 counter-screen. shares compounds with NPY-Y2 antag. cell-based NPY-Y1 antagonism counterscreen. inhibition, % at 3.6 µM. actives 19% (n = 710); in the data active = inhibition above about 20%;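 note: cells challenged with NPY then isoproterenol with cAMP sensed through a CNG channel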
NPY-Y2 ant conf – confirmation of human neuropeptide Y receptor Y2 antagonists. shares compounds with NPY-Y2 antag. HEK293 NPY-Y2 CNG channel, membrane potential fluorescence. inhibition, % at 2.8 µM. actives 32% (n = 710);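 active = mean inhibition of triplicate wells above the hit cutoff set in the primary screen, cut at about 17% in these data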
Hits are given with their value; n = inactive; x = not tested or not shown.

SMILES	NPY1 pot ag	NPY Y1 blocker	NPY-Y2 PAM-ag	NPY-Y2 antag	others
O=C(Nc1ccccc1)OCc1cc(-c2ccccc2Cl)on1	n	n	n	21.8	NPY1 antag ctr=n;NPY-Y2 ant conf=17.9
CCC(C)(C)n1nnnc1C(c1ccc2ncccc2c1)N1CCCC(C)C1 (configuration not stated)	n	n	n	17.9	NPY1 antag ctr=n;NPY-Y2 ant conf=n
COC(=O)CN1C(c2ccc(OC)cc2)=Nc2ccc(Cl)cc2C1c1ccccc1 (configuration not stated)	n	24.6	n	22.9
Cc1c(C(=O)Nc2nc3ccccc3[nH]2)oc2ccc(Br)cc12	n	n	n	19.0	NPY1 antag ctr=n;NPY-Y2 ant conf=n
COC(=O)C1C(=O)CC(C)(O)C(C(=O)OC)C1/C=C/c1ccccc1 (configuration not stated)	n	n	n	n
CCOC(=O)c1c(-c2ccccc2)csc1NC(=O)CSc1nc(N)cc(N)n1	n	n	n	n
Cc1cccc2[nH]c3c(N4CC=C(c5ccc(F)cc5)CC4)ncnc3c12	n	x	n	x
O=C(Cn1nc(-c2ccc(N3CCOCC3)c([N+](=O)[O-])c2)c2ccccc2c1=O)N1CCCCC1	n	25	n	57
O=C(c1ccccc1)c1nn(-c2ccccc2)c2nnc(Cc3ccccc3)c(=O)n12	n	37.6	n	28.6
COC(=O)c1c(CSc2ccc(C)c(C)c2)noc1C(=O)NCc1ccc(OC)cc1	n	23	n	22
N=c1n(CCN2CCCCC2)c2ccccc2n1CC(O)COc1ccccc1 (configuration not stated)	n	48.8	n	60.4
Cc1ccc(NC(=O)c2c(C(F)(F)F)nn(C)c2SCc2ccc(Cl)cc2)cc1C	n	n	n	17.2	NPY1 antag ctr=n;NPY-Y2 ant conf=n
O=C(NC1CCCCC1)C(c1ccccc1)N(Cc1ccc2c(c1)OCO2)C(=O)c1cnsn1 (configuration not stated)	n	n	n	26	NPY1 antag ctr=n;NPY-Y2 ant conf=n
CCN(CC)S(=O)(=O)c1ccc(N2CCOCC2)c(NC(=O)c2cnccn2)c1	n	n	n	n
Cc1nnsc1C(=O)NNC(=O)c1cccc2ccccc12	n	x	n	x
Cc1nc2sc(C#N)c(N)c2c2c1CCCC2	n	22	n	25
Clc1ccc(CSc2nnc(/C=C/c3ccccc3)o2)cc1	n	n	n	18.1	NPY1 antag ctr=24.1;NPY-Y2 ant conf=21.0
Cc1ccc(CNC(=O)CSc2nc3c(sc4ccccc43)c(=O)n2CCCN2CCCC2)cc1	n	21	n	x
CCn1c(SCC(=O)NCc2ccco2)nnc1C(C)C	n	n	n	23.1	NPY1 antag ctr=n;NPY-Y2 ant conf=n
COc1ccc(C(=O)C2CCCN(Cc3cccn3-c3nccs3)C2)cc1OC (configuration not stated)	n	x	n	x
Cc1cccc(NC(=S)N(CCN(C)C)Cc2cc3cc(C)cc(C)c3[nH]c2=O)c1	n	n	n	19.3	NPY1 antag ctr=n;NPY-Y2 ant conf=27.4
CC1CCc2nc3ccccc3c(C(=O)OCC(=O)NC3CCS(=O)(=O)C3)c2C1 (configuration not stated)	n	n	n	x
CCOc1ccccc1CNc1ccc(N2CCOCC2)c(C(=O)O)c1	n	n	n	n
Cc1[nH]c2ccc(-c3nnc(SCC(=O)NCc4ccco4)n3Cc3ccccc3)cc2c1C	111.8	n	103.7	n
CN(C)c1ccc(NC(=O)c2ccc([N+](=O)[O-])cc2Cl)cc1	n	n	n	n
SMILES	NPY1 pot ag	NPY Y1 blocker	NPY-Y2 PAM-ag	NPY-Y2 antag	others
CCc1ccc2nc3sc(C(=O)O)cc3cc2c1	n	n	n	x
CCCCc1ccc(NC(=O)CSC2=C(C#N)C(c3ccco3)C3=C(CCCC3=O)N2)cc1 (configuration not stated)	99	n	98	n
Cc1c(NS(=O)(=O)c2cccc(C(=O)NCc3ccccc3)c2)c(=O)n(-c2ccccc2)n1C	n	n	n	n
CCc1nc(NCC2CCCO2)c(C#N)c2c1COC(C)(C)C2 (configuration not stated)	n	n	n	n
Cc1cc(C)nc(-n2ncc3c2CC(c2cccc(Cl)c2)CC3=O)n1 (configuration not stated)	n	n	n	x
O=C(CSc1nc2ccccc2s1)NCCOc1ccc(Cl)cc1	n	n	n	19.8	NPY1 antag ctr=n;NPY-Y2 ant conf=n
Cc1noc(C)c1C(=O)Nc1nc(C23CC4CC(CC(C4)C2)C3)cs1	45	n	72	n
O=C(CSc1nnc(-c2ccc(Cl)cc2)n1Cc1ccco1)NCc1ccc2c(c1)OCO2	n	41.9	n	40.9
CC1(C)CC(=O)C2(CC3=C(CC(C)(C)CC3=O)O2)C(=O)C1	n	n	n	n
C=CCc1ccc(OCC(O)CO)c(OC)c1 (configuration not stated)	n	n	n	n
N#Cc1nc(COc2ccc(F)cc2)oc1N1CCC(Cc2ccccc2)CC1	n	32	n	37
CO/N=C(\c1nonc1N)N1CCN(c2ccc([N+](=O)[O-])cc2Cl)CC1	n	n	n	n
COc1ccc(-c2n[nH]c3c2C(c2ccc(OC)c(OC)c2)N(c2ccccc2)C3=O)cc1 (configuration not stated)	n	n	n	27.4	NPY1 antag ctr=n;NPY-Y2 ant conf=37.7
CC1(C)CC(=O)C=C(NCc2ccc(Cl)c(Cl)c2)C1	n	n	n	17.6	NPY1 antag ctr=n;NPY-Y2 ant conf=n
CC(C)Cc1ccc(/C=C/C(=O)NC2CC2)cc1	n	n	n	n
CCCCCCC1CCC(C(=O)N2CCOCC2)CC1 (configuration not stated)	n	n	n	x
CS(=O)c1nc(-c2ccc(Br)cc2)cc(-c2ccccc2)c1C#N (configuration not stated)	101	n	66	n
Clc1ccccc1CSc1nnc(/C=C/c2ccccc2)o1	n	n	n	20.3	NPY1 antag ctr=n;NPY-Y2 ant conf=20.9
Cc1cccc(OCc2nc(C#N)c(NCc3ccc4c(c3)OCO4)o2)c1	n	n	n	27	NPY1 antag ctr=n;NPY-Y2 ant conf=n
O=C(COC(=O)c1ccc([N+](=O)[O-])o1)Nc1cccc(S(=O)(=O)N2CCCCC2)c1	n	n	n	x
CCCC(=O)OCCNc1cc(SCCC(=O)OC)c2nonc2c1[N+](=O)[O-]	n	n	n	n
COc1ccccc1CCC(=O)Nc1ccc(C)cc1Cl	n	n	n	x
O=C(COc1ccc(S(=O)(=O)NC2CCCCC2)cc1)N1CCN(c2ccc(F)cc2)CC1	n	n	n	n
COC(=O)CCC/C=C1\SC[C@@H](NC(=O)c2ccccc2)C1NC(C)=O (some centres not stated)	n	n	n	n
Cc1ccc(Cn2c(=N)n(CC(O)COc3ccccc3)c3ccccc32)cc1 (configuration not stated)	n	35.6	n	33.7
Cc1cc(C)n2nc(CCCCc3nc4nc(C)cc(C)n4n3)nc2n1	n	n	n	x
Cc1cccc(CSC2=NCCN2C(=O)c2ccc(Br)o2)c1	n	n	n	19.6	NPY1 antag ctr=n;NPY-Y2 ant conf=30.5
O=C1C=C(NCc2ccc(Cl)cc2Cl)C2(CCCCC2)O1	n	26	n	26
Cc1ccc(S(=O)(=O)C(c2ccccc2)c2c(C)noc2C)cc1 (configuration not stated)	n	n	n	17.4	NPY1 antag ctr=n;NPY-Y2 ant conf=56.7

Assay outcomes (PubChem BioAssay)
